Data reported in ChEMBL document CHEMBL1123678, “Octahydropyrazino[2',3':3,4]pyrido[1,2-a]indoles. A new class of potent antihypertensive agents” (1987).

Columns and labels:
Rattus norvegicus [1] = experiment: Antihypertensive activity was determined in cannulated spontaneously hypertensive rats(SHR) and marked bradycardia was reported at a dose of 5 mg/kg; assay type: functional, organism-based; design: dose 5 mg/kg
Rattus norvegicus [2] = experiment: Antihypertensive activity was determined in cannulated spontaneously hypertensive rats(SHR) and maximum decrease of mean arterial blood pressure (MABP) at 5 mg/kg oral dose; assay type: functional, Artery
Procedure, shortened: (§1)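 Cannulated SHR given compound by gastric gavage in 0.5% methylcellulose (5 mL/kg), doses 0.1–50 mg/kg, 4–8 animals per dose, after 1-h equilibration. MABP recorded for 4 h; maximal % decrease reported with time to peak effect. Significance by two-way analysis of variance.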

Rattus norvegicus [3] = experiment: Antihypertensive activity was determined in cannulated spontaneously hypertensive rats(SHR) and marked bradycardia was reported at a dose of 10 mg/kg; assay type: functional, organism-based; design: dose 10 mg/kg
Rattus norvegicus [4] = experiment: Vasopressor responses to epinephrine as a measure of the alpha-1-adrenoceptor blocking activity at 10 mg/kg administered orally was reported to be reveresed; assay type: functional, organism-based; design: dose 10 mg/kg
Rattus norvegicus [5] = experiment: Antihypertensive activity was determined in cannulated spontaneously hypertensive rats(SHR) and maximum decrease of mean arterial blood pressure (MABP) at 10 mg/kg oral dose; assay type: functional, Artery; procedure, shortened: as §1
Rattus norvegicus [6] = experiment: Vasopressor responses to epinephrine as a measure of the alpha-1-adrenoceptor blocking activity at 5 mg/kg administered orally was reported to be reveresed; assay type: functional, organism-based; design: dose 5 mg/kg
Rattus norvegicus [7] = experiment: Antihypertensive activity was determined in cannulated spontaneously hypertensive rats(SHR) and maximum decrease of mean arterial blood pressure (MABP) at 1 mg/kg oral dose; assay type: functional, Artery; procedure, shortened: as §1
Rattus norvegicus [8] = experiment: Vasopressor responses to epinephrine as a measure of the alpha-1-adrenoceptor blocking activity at 1 mg/kg administered orally was reported to be reveresed; assay type: functional, organism-based; design: dose 1 mg/kg
Rattus norvegicus [9] = experiment: Antagonism of vasopressor responses to epinephrine as a measure of the alpha-1-adrenoceptor blocking activity at 50 mg/kg administered orally was reported to be reversed; assay type: functional, organism-based; design: dose 50 mg/kg
Rattus norvegicus [10] = experiment: Antihypertensive activity was determined in cannulated spontaneously hypertensive rats(SHR) and maximum decrease of mean arterial blood pressure (MABP) at 50 mg/kg oral dose; assay type: functional, Artery; procedure, shortened: as §1

Q: With CCN1CCN(CC)[C@H]2c3c(C)c4ccccc4n3CC[C@@H]21.Cl.Cl as the compound, how does the HR (Rattus norvegicus [1]) read?
A: Its HR is “Heart rate response was reported to be reduce by 10-25% after 4 hr at a dose of 25 mg/kg”.

Q: What about the “Decrease in MABP” value (Rattus norvegicus [2]) of the same compound?
A: Its value is 28%.

Q: What about the HR (Rattus norvegicus [3]) of the same compound?
A: The HR was “Heart rate response was reported to be reduce by 10-25% after 4 hr at a dose of 25 mg/kg”.

Q: What about the Activity (Rattus norvegicus [4]) of the same compound?
A: Its Activity is “Vasopressor response reveresed”.

Q: And the “Decrease in MABP” value (Rattus norvegicus [5])?
A: The value was 32%.

Q: And the Activity (Rattus norvegicus [6])?
A: Its Activity is “Vasopressor response reveresed”.

Q: What about the “Decrease in MABP” value (Rattus norvegicus [7]) of the same compound?
A: The value was 14%.

Q: What about the Activity (Rattus norvegicus [8]) of the same compound?
A: Its Activity is “Vasopressor response reveresed”.

Q: With CCN1CCN(CCOc2ccccc2)C2CCn3c(c(C)c4ccccc43)C21.Cl.Cl (stereo not given) as the compound, how does the Activity (Rattus norvegicus [9]) read?
A: Its Activity is “Antagonism reversed”.

Q: What about the “Decrease in MABP” value (Rattus norvegicus [10]) of the same compound?
A: Its value is 22%.
